Source: PubChem (Columbia University Molecular Screening Center)
Insulin prom act = activators of insulin promoter-driven GFP, primary screen, imaging, TRM-6 cells (human fetal islet line), eGFP reporter, cell count. plate-scaled: unstimulated 0, stimulated control 100. activation, % at 2 µM. hit rate 0.81% among 130,000. AID 1296, 2008;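 active means activation at 2 µM above a set limit, confirmed on inspection of the cell images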;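 further: share of cells whose green reporter signal exceeds an intensity cutoff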
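Material: TRM-6 insulin promoter–eGFP reporter cells. Buffer or medium: Low-glucose (5.5 mM) medium with tamoxifen. Probe or stimulus: tamoxifen at 0.75 µM added at seeding for reporter induction. Times: tamoxifen pre-incubation 15 h overnight, then compound exposure 48 h at 37 °C. Detection: high-content imaging of fixed cells with Hoechst nuclear stain.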
Starred values were filed as active, the others as inactive. This excerpt belongs to a sample that is enriched for hits.

SMILES | Insulin prom act
CCCc1ccccc1OCCNC(=O)c1cc(=O)n(C)c(=O)n1C | -8.3
Cc1ccccc1OCc1n[nH]c(=S)n1Cc1ccccc1 | 0.0
c1ccc(-c2nc(-n3nc4ccccc4n3)nc3ccccc23)cc1 | 145.5*
Cc1cc(N2CCCC2)ccc1/C=N/n1cnnc1 | 0.0
O=C(COc1nncc2ccccc12)Nc1ccc(F)c(F)c1 | -7.1
Cc1cc(Br)c(NC(=O)CCl)c(Br)c1 | 3.2
COc1cccc(/C=N/NC(=O)c2nc(-c3ccccc3)cc(-c3ccccc3)n2)c1 | -3.3
CCCc1cc(NCc2ccccn2)n2c(nc3ccccc32)c1C#N | 0.0
COc1ccc(/C=C2\CC/C(=C\c3ccc(OC)cc3OC)C2=O)c(OC)c1 | 526.7*
O=C(NCCc1nc(-c2ccccc2)cs1)c1ccc(Br)cc1 | 3.8
COCCCNC(=S)N1CCC(NC(=O)c2ccco2)CC1 | -2.6
CCCCc1ccc(C2C(C#N)=C(N)SC(N)=C2C#N)s1 | 275.0*
O=c1cc(/N=C/c2coc3c(ccc4ccccc43)c2=O)[nH]c(=S)[nH]1 | 7.4
CCN(CC)CCCN1C(=O)C(=O)/C(=C(/O)c2ccc(C)cc2)C1c1ccccn1 (stereo not given) | 0.0
CSc1nsc(/C=C/Nc2ccc(C)c(C)c2)c1C#N | 669.2*
N#Cc1c(NC(=S)NC(=O)c2ccccc2)sc2c1CCN(CCc1ccccc1)C2 | 270.4*
Cc1cc(C(F)(F)F)nc(SCC(=O)NC2CC3CCC2C3)n1 (stereo not given) | 431.4*
CCN(CC)c1ccc(NC(=O)/C=C\c2ccccc2Cl)cc1 | 0.0
CCN1CCN(S(=O)(=O)c2ccc(Br)s2)CC1 | -92.9
O=C1Nc2ccc([N+](=O)[O-])cc2C1(O)N1CCCCCC1 (stereo not given) | -2.3
Cc1ccc(NCC(O)C(O)C(O)CO)cc1C (stereo not given) | 426.7*
Cn1c(COc2ccccc2)nnc1SCc1nc2ccccc2[nH]1 | -2.6
O=C(CCN(NC(=O)c1ccccc1)C1=NS(=O)(=O)c2ccccc21)NC1CCCCC1 | 5.6
COC(=O)c1ccc(S(=O)(=O)NNC(=O)COc2ccc(C)cc2)cc1 | 0.0
CC1CC(NS(=O)(=O)c2cccs2)CC(C)(C)C1 (stereo not given) | 121.4
SMILES | Insulin prom act
FCCCOc1ccc(CN2CCN(c3ccccc3F)CC2)cc1 | -2.9
O=C(O)/C=C/C(=O)c1ccc2c(c1)NC(=O)CO2 | 6.7
CCOc1ccc(S(=O)(=O)NCc2ccc(OC)cc2)c2cccnc12 | 0.0
Cc1cc(C(=O)Oc2cccnc2)ccc1[N+](=O)[O-] | -83.3
O=C(c1ccc(S(=O)(=O)Cc2ccccc2F)c([N+](=O)[O-])c1)N1CCCC1 | 0.0
CCN(CC)CCn1c(OC)cc(=O)[nH]c1=O | 500.0*
Cc1ccc(S(=O)(=O)Nc2cc(Cl)c(O)cc2C)cc1 | 9.3
CCOc1cc2[nH]c(=O)n(CC3CCC(C(=O)NCCCOC)CC3)c(=O)c2cc1OCC (stereo not given) | 171.4*
CCOc1ccc(Nc2nc(NCCN3CCOCC3)nc(OC)n2)cc1 | -6.9
COc1ccc(/C=N/NC(=O)c2ccc(Br)o2)cc1Cn1cc([N+](=O)[O-])cn1 | 0.0
CCOc1ccccc1Nc1nc2ccccc2n1C(C)C | 0.0
Cc1cc(C)n(CCCN2C(=O)c3cccc4cccc(c34)C2=O)n1 | 9.1
O=C(CCN1C(=O)c2ccccc2C1=O)Nc1sc2c(c1C(=O)NCC1CCCO1)CCC2 (stereo not given) | -3.7
O=C(Nc1ncc2c(n1)CC(c1ccco1)CC2=O)c1ccccc1 (stereo not given) | 6.7
CCOc1ccc(C2OC34CCCCC3C(C#N)(C#N)C2(C#N)C(=N)O4)cc1OC (stereo not given) | -5.6
CCc1cccc(C)c1NC(=O)CSc1nnc(CCCOc2ccc(Cl)cc2Cl)n1C | 3.4
C=CCN1C(=O)/C(=C\c2ccc(OC(=O)c3ccco3)c(OC)c2)SC1=S | 111.1
O=C(Nc1cccc(C(F)(F)F)c1)n1cc(-c2ccccn2)c(N2CCOCC2)n1 | 9.1
COc1ccc(C(=O)Nn2cnc3scc(-c4cccs4)c3c2=O)c(O)c1 | 0.0
COCCN(Cc1cc2cc(C)ccc2nc1Cl)C(=O)Nc1ccccc1OC | 133.3
N#Cc1c(N2CCN(C(=O)c3ccccc3)CC2)nc(-c2ccccc2)c2c1CCCC2 | 79.3*
S=c1[nH]nc(Cc2cccc3ccccc23)n1-c1ccccc1 | -3.4
O=C(O)c1cn(Cc2ccccc2)c2ccccc2c1=O | 383.3*
CCc1cc2cc(C)cc(C)c2nc1SCC(=O)Nc1cc(C)on1 | 118.2
Cc1ccccc1CN(c1ccc(C(=O)Nc2ccccc2C(=O)NCc2ccco2)cc1)S(C)(=O)=O | -7.1
SMILES | Insulin prom act
CCN(CC)CCn1c2ccccc2c2cnc(N)c(C#N)c21 | -2.6
O=C(CCCn1c(=S)[nH]c2cc3c(cc2c1=O)OCO3)NC1CC1 | 3.8
Oc1ccc(N2CCN(C(=S)NCCc3ccccc3)CC2)cc1 | -6.5
CCC1=Nc2cc(C(=O)NCCCOC(C)C)ccc2Sc2ccccc21 | 109.7*
O=C(Nc1nc(SCc2ccc(F)cc2)ns1)c1ccco1 | 93.6
CCCNc1cc(C)c(C#N)c2nc3ccccc3n12 | 381.3
CC(=O)c1ccc(NC(=O)CCCN2C(=O)/C(=C/C(C)=C/c3ccccc3)SC2=S)cc1 | 0.0
Cc1ccc(S(=O)(=O)N2CCC[C@H]2C(=O)OC(C)C(=O)Nc2ncc(Cl)cc2Cl)cc1 (stereo not given in full) | -2.9
Cc1ccc(NC(=O)COC(=O)Cn2cnc3c2c(=O)n(C)c(=O)n3C)c(Cl)c1 | 0.0
Cc1cccc(C)c1N(CC(O)Cn1c2ccccc2c2ccccc21)S(C)(=O)=O (stereo not given) | 89.3*
O=C(Nc1sccc1C(=O)N1CCOCC1)c1cccnc1 | 0.0
CC(NC(=S)Nc1ccc(S(=O)(=O)N2CCOCC2)cc1)C1CC2CCC1C2 (stereo not given) | 0.0
CCn1c(=O)cc(OCC(=O)Nc2cc(C)ccn2)c2ccccc21 | 6.5
CCCCOC(=O)N/N=C/C=C/c1ccccc1 | 0.0
CC(=O)Nc1ccc(Oc2ncccn2)c(Cl)c1 | -9.4
Cc1nc(C#N)c(N/N=C/c2cccc(Cl)c2)o1 | 300.0*
CCN(CC)CCn1cnc2c([nH]c3cccc(OC)c32)c1=O | -9.5
CCN(CC)CCCN1C(=O)C(=O)/C(=C(/O)c2ccc3c(c2)OCCO3)C1c1ccco1 (stereo not given) | -5.9
CSc1ccccc1-c1nnc(-c2ccccc2)o1 | 9.4
CCC(C)NC(=O)c1ccccc1NC(=O)COc1ccc(OC)cc1 (stereo not given) | -79.3
O=C(CSc1ccc(Cl)cc1)Nc1ccccc1N1CCN(C(=O)c2ccccc2)CC1 | 9.1
CCN1c2ccccc2NC2C1C(C(C)=O)C(=O)N2c1ccc(Cl)cc1 (stereo not given) | 133.3*
NS(=O)(=O)c1ccc(NC(=O)CSc2nnc(-c3cnccn3)n2-c2ccccc2)cc1 | 217.6
Cc1cc(OCc2nn[nH]n2)c2c(C)c(Cc3ccccc3)c(=O)oc2c1 | 2.9
C=CCn1c(CNC(=O)c2cccs2)nnc1SCC(=O)c1ccc(Br)cc1 | 91.7*
NC(=O)NC(=O)CSc1cccc(C(F)(F)F)c1 | 5.4
CCOc1ccc(-n2c(Cc3cc(=O)[nH]c(=O)[nH]3)nnc2SCC(=O)Nc2nnc(C)s2)cc1 | 5.3
CN1C2C=C3C(C#N)=C(N)C(C#N)(C#N)C(c4ccc(Br)cc4)C3C1CC2 (stereo not given) | 281.3
